This passage reports IC50 and Active dose results from ChEMBL document CHEMBL1128548, “Synthesis and evaluation of 5-amino-5,6,7,8-tetrahydroquinolinones as potential agents for the treatment of Alzheimer's disease” (J Med Chem, 1995).

pIC50: −log10 of the molar value. Several values for one entry are separate records, joined by “and”; a condition that tells them apart may be missing. Equal entries are not always repeated. Activity calls are given as the source filed them.

The target in assay [1] is T1, Acetylcholinesterase (Rattus norvegicus, UniProt P37136).
T1 sequence (P37136 whole entry): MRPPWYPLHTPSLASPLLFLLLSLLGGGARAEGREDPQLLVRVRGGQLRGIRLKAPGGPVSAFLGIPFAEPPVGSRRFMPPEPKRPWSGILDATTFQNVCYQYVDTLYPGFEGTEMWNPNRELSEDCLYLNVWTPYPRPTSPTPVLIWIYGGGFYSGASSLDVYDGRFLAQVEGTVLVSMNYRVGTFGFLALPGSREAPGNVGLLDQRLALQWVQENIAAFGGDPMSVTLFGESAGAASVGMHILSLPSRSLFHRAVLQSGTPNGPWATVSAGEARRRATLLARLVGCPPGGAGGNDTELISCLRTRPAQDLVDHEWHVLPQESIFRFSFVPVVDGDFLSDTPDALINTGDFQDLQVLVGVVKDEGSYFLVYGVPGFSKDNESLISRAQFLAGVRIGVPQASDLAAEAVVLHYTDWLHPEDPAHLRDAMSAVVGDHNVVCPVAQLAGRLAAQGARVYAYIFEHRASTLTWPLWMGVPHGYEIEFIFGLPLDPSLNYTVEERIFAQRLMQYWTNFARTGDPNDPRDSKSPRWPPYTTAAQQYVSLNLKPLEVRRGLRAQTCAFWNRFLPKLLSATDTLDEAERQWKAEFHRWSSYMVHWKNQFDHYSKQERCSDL
Nature of the assay: Acetylcholinesterase inhibitory activity in rat striatal homogenates.

The species named for assay [2] is Mus musculus. Kind of assay: Active dose for reversal of Scopolamine dementia(SDDA) activity in mouse; NA =' not active'. It is filed as functional, organism-based. In short, it runs like this: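 Male CFW mice, 15 per group (vehicle/vehicle, scopolamine/vehicle, scopolamine/drug). Scopolamine hydrobromide 3.0 mg/kg sc 30 min before training, test compound in distilled water 5 min before. Step-through passive avoidance retested 24 h later without shock, recording latency. Cutoff is the second-longest scopolamine/vehicle latency. A dose is active if 20% of mice exceed the cutoff.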

For assay [3], the system named is Mus musculus. Kind of assay: Active dose for reversal of Scopolamine dementia activity in mouse following s.c. administration. It is filed as functional. In short, it runs like this: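 Male CFW mice, 15 per group (vehicle/vehicle, scopolamine/vehicle, scopolamine/drug). Scopolamine hydrobromide 3.0 mg/kg sc 30 min before training, then test compound in distilled water 5 min before. One-trial dark passive avoidance, retested 24 h later without injection or shock. Cutoff is the second-longest scopolamine/vehicle latency. Dose is active when 20% of animals exceed cutoff. Test valid if cutoff <120 s.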

With `CC(C)=CCn1c2c(ccc1=O)C(NCCc1cccc(Cl)c1)CCC2` (stereo not given), the pIC50 in assay [1] was 6.28. The Active dose result in assay [2] is “inactive”.

`C/C=C1\[C@H]2C=C(C)C[C@]1(N)c1ccc(=O)[nH]c1C2` [HUPERZINE A]: in assay [1], the pIC50 was 7.10.

In assay [1], `Cn1c2c(ccc1=O)C(NCc1ccccc1)CCC2` (stereo not given) gave a pIC50 of under 4.00.

For `COc1ccc(CCNC2CCCc3c2ccc(=O)n3CC=C(C)C)cc1OC` (stereo not given), in assay [1], the pIC50 was 5.79.

In assay [1], `C=C(C)Cn1c2c(ccc1=O)C(NCCc1ccc(Cl)c(Cl)c1)CCC2` (stereo not given) gave a pIC50 of 5.27. For the same compound, in assay [3], the Active dose was 3 mg/kg.

In assay [1], `O=c1ccc2c(n1CCc1ccccc1)CCCC2NCCc1ccc(Cl)c(Cl)c1` (stereo not given) gave a pIC50 of 4.30.

As for `O=c1ccc2c(n1Cc1ccccc1)CCCC2NCCc1ccc(Cl)c(Cl)c1` (stereo not given), in assay [1], the pIC50 is 4.76.

Compound `CCCn1c2c(ccc1=O)C(NCCc1c[nH]c3ccccc13)CCC2` (stereo not given) gave a pIC50 in assay [1] of 5.50. For the same compound, in assay [3], the Active dose was determined as 3 mg/kg.

Compound `CC(C)=CCn1c2c(ccc1=O)C(NCCc1ccc(F)c(F)c1)CCC2` (stereo not given) had a pIC50 in assay [1] of 6.01.

For `CCCn1c2c(ccc1=O)C(NC1Cc3ccccc3C1)CCC2` (stereo not given), the pIC50 in assay [1] is 5.41. The Active dose in assay [3] was found to be 1 mg/kg.

For the compound `CC(C)=CCn1c2c(ccc1=O)C(N)CCC2` (stereo not given), the pIC50 in assay [1] is under 4.00.

Regarding `CC(C)=CCn1c2c(ccc1=O)C(NCCc1ccccc1Cl)CCC2` (stereo not given), the negative-log IC50 (pIC50) in assay [1] is 6.28.

As for `CC(C)=CCn1c2c(ccc1=O)C(NCCc1ccc(Cl)c(Cl)c1)CCC2` (stereo not given), in assay [1], the pIC50 was 6.29.

In assay [1], `CC(C)=CCn1c2c(ccc1=O)C(NCCc1ccc(Cl)cc1Cl)CCC2` (stereo not given) had a pIC50 of 6.10. In addition, the Active dose in assay [3] is 1 mg/kg and 3 mg/kg.

The compound `CC(C)=CCn1c2c(ccc1=O)C(NCCc1cc(Cl)cc(Cl)c1)CCC2` (stereo not given) had a pIC50 in assay [1] of 6.10.

As for `CC(C)=CCn1c2c(ccc1=O)C(NCCc1ccc(Cl)c(C(F)(F)F)c1)CCC2` (stereo not given), in assay [1], the pIC50 is 6.10. The Active dose entry in assay [2] was “inactive”.

The compound `CC1(N)CCCc2nc(O)ccc21` (stereo not given) showed a pIC50 in assay [1] of under 4.00.

In the case of `CC(C)Cn1c2c(ccc1=O)C(NCCc1ccc(Cl)c(Cl)c1)CCC2` (stereo not given), the pIC50 in assay [1] was 4.63.

Consider `NC1(Cc2ccccc2)CCCc2[nH]c(=O)ccc21` (stereo not given), for which the pIC50 in assay [1] is under 4.00.

In turn, `CCCCCCCCCCn1c2c(ccc1=O)C(NCCc1ccc(Cl)c(Cl)c1)CCC2` (stereo not given) had a pIC50 in assay [1] of 4.47.

For the compound `Cn1c2c(ccc1=O)C(NCCCc1ccccc1)CCC2` (stereo not given), the pIC50 in assay [1] is 4.31.

In turn, `Cn1c2c(ccc1=O)C(NCCc1ccc(C(F)(F)F)cc1)CCC2` (stereo not given) gave a pIC50 in assay [1] of 4.89.

In assay [1], `CC(C)n1c2c(ccc1=O)C(NCCc1ccc(Cl)c(Cl)c1)CCC2` (stereo not given) showed a pIC50 of 4.46.

Compound `COc1cccc(CCNC2CCCc3c2ccc(=O)n3CC=C(C)C)c1` (stereo not given) gave a pIC50 in assay [1] of 5.96.

Turning to `Cn1c2c(ccc1=O)C(C)(N)CCC2` (stereo not given), in assay [1], the pIC50 is under 4.00.

In assay [1], `CCCCCCn1c2c(ccc1=O)C(NCCc1ccc(Cl)c(Cl)c1)CCC2` (stereo not given) gave a pIC50 of 5.43.

`CC(C)=CCn1c2c(ccc1=O)C(NCCc1cc(Cl)ccc1Cl)CCC2` (stereo not given) showed a pIC50 in assay [1] of 5.87.

Consider `CC(C)=CCn1c2c(ccc1=O)C(NCCc1ccc(O)cc1)CCC2` (stereo not given), for which, in assay [1], the pIC50 was 6.40.

`Cc1ccc(CCNC2CCCc3c2ccc(=O)n3C)cc1` (stereo not given) gave a pIC50 in assay [1] of 4.74.

The compound `Cn1c2c(ccc1=O)C(NCCc1ccccc1)CCC2` (stereo not given) had a pIC50 in assay [1] of 4.73. Besides, the Active dose in assay [3] was 1 mg/kg.

As for `CCCn1c2c(ccc1=O)C(NCCc1cccs1)CCC2.O=C(O)/C=C/C(=O)O` (stereo not given), the pIC50 in assay [1] is 5.22.

`CCCn1c2c(ccc1=O)C(NCCc1ccccn1)CCC2` (stereo not given): the pIC50 in assay [1] was 5.36. In addition, in assay [2], the Active dose entry was “inactive”.

`CC(C)CCn1c2c(ccc1=O)C(NCCc1ccc(Cl)c(Cl)c1)CCC2` (stereo not given): in assay [1], the pIC50 is 5.63. The Active dose in assay [3] was determined as 3 mg/kg.

Turning to `Oc1ccc2c(n1)CCCC2NCCc1ccccc1` (stereo not given), the pIC50 in assay [1] is under 4.00.

As for `C=CCn1c2c(ccc1=O)C(NCCc1ccc(Cl)c(Cl)c1)CCC2` (stereo not given), the pIC50 in assay [1] was 5.04.

Take `CCCn1c2c(ccc1=O)C(NCCC(C)(C)C)CCC2` (stereo not given): the pIC50 in assay [1] is 4.81.
